Measurements reported in ChEMBL document CHEMBL4334465, “SAR Studies on Aromatic Acylhydrazone-Based Inhibitors of Fungal Sphingolipid Synthesis as Next-Generation Antifungal Agents” (J Med Chem, 2019).
Values after ≈ are worked out from the molar mass of the structure shown.

Assays:
[1] = system: Pichia kudriavzevii; experiment: Antifungal activity against Candida krusei 6258 assessed as FICI in presence of fluconazole; type: functional
Outline: (§1)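 Checkerboard combination scored by fractional inhibitory concentration index. Acylhydrazone serially diluted 16 to 0.015 μg/mL (11 dilutions). Partner drug in seven dilutions: fluconazole 12 to 0.19 μg/mL, amphotericin B 5 to 0.078 μg/mL, caspofungin, itraconazole or voriconazole 8 to 0.007 μg/mL.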

[2] = system: Aspergillus fumigatus; experiment: Antifungal activity against Aspergillus fumigatus assessed as FICI in presence of voriconazole; type: functional; outline: as §1
[3] = system: A549; experiment: Cytotoxicity against human A549 cells after 24 to 48 hrs by MTT assay; type: functional; conditions: read-out: LD50 (the source's name)
Outline: (§2)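 A549 and HepG2 kept in DMEM with 10% FBS and 1% pen-strep. At passage 7, seeded at 10⁵ cells/well and allowed to adhere 14 h. Compound added at 0.03–128 μg/mL, untreated wells as controls. Incubation 37°C, 5% CO₂ for 24 or 48 h. MTT (5 mg/mL in PBS) added for 4 h, formazan dissolved in DMSO, OD570.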

[4] = system: Pichia kudriavzevii; experiment: Antifungal activity against Candida krusei measured after 24 to 72 hrs; type: functional
Outline: (§3)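 MIC by modified CLSI broth microdilution. Candida strains grown in YNB without ammonium sulfate or amino acids with 1% asparagine, pH 7.0, 2% glucose. Inoculum per CLSI M27A3. Compound serially diluted 32 to 0.03 μg/mL. Incubation 37°C, 5% CO₂, 24–72 h, then OD450. MIC80 taken as the lowest concentration giving 80% growth inhibition versus untreated control.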

[5] = system: Pichia kudriavzevii; experiment: Antifungal activity against fluconazole-resistant Candida krusei assessed as FICI in presence of itraconazole; type: functional
Outline: (§4)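 Checkerboard in 96-well plate. Test compound diluted 16 to 0.015 μg/mL (11 dilutions) against the partner drug in seven dilutions: fluconazole 12 to 0.19 μg/mL, caspofungin, itraconazole or voriconazole 8 to 0.007 μg/mL. Fractional inhibitory concentration index (FICI) calculated from the combinations.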

[6] = system: Candida parapsilosis; experiment: Antifungal activity against Candida parapsilosis assessed as FICI in presence of fluconazole; type: functional; outline: as §1
[7] = system: Candida parapsilosis; experiment: Antifungal activity against Candida parapsilosis assessed as FICI in presence of caspofungin; type: functional; outline: as §1
[8] = system: Candida albicans; experiment: Antifungal activity against Candida albicans measured after 24 to 72 hrs; type: functional
Outline: (§5)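 Modified CLSI broth microdilution with inoculum per M27A3. Compounds were serially diluted 32 to 0.03 μg/mL. Media: C. neoformans in HEPES-buffered YNB without amino acids (pH 7.0, 2% glucose); Candida strains in YNB without ammonium sulfate or amino acids plus 1% asparagine (pH 7.0, 2% glucose); A. fumigatus in RPMI (pH 7.0, 2% glucose).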

[9] = system: Candida parapsilosis; experiment: Antifungal activity against Candida parapsilosis measured after 24 to 72 hrs; type: functional; conditions: Lodderomyces parapsilosis; outline: as §5
[10] = system: Cryptococcus neoformans; experiment: Fungicidal activity against Cryptococcus neoformans H99 measured after 24 hrs by time-kill assay; type: functional, var grubii H99
Outline: (§6)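 Overnight C. neoformans washed in PBS and resuspended in HEPES-buffered YNB, pH 7.4. 2 × 10⁴ cells exposed to a range of drug concentrations in 10 mL with 0.5% DMSO final, at 37°C, 5% CO₂, shaking at 200 rpm. Aliquots sampled over 96 h, diluted and plated on YPD; CFU counted after 48 h at 30°C.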

[11] = system: Pichia kudriavzevii; experiment: Antifungal activity against Candida krusei 6258 assessed as FICI in presence of voriconazole; type: functional; outline: as §1
[12] = system: Cryptococcus neoformans; experiment: Fungicidal activity against Cryptococcus neoformans H99 measured after 12 hrs by time-kill assay; type: functional, var grubii H99; outline: as §6
[13] = system: [Candida] auris; experiment: Antifungal activity against Candida auris assessed as FICI in presence of caspofungin; type: functional, Candidozyma auris; outline: as §1
[14] = system: HepG2; experiment: Cytotoxicity against human HepG2 cells after 24 to 48 hrs by MTT assay; type: functional; conditions: read-out: LD50 (the source's name); outline: as §2
[15] = system: Candida albicans; experiment: Antifungal activity against Candida albicans assessed as FICI in presence of fluconazole; type: functional; outline: as §1
[16] = system: [Candida] auris; experiment: Antifungal activity against Candida auris assessed as FICI in presence of voriconazole; type: functional, Candidozyma auris; outline: as §1
[17] = system: Candida parapsilosis; experiment: Antifungal activity against Candida parapsilosis assessed as FICI in presence of itraconazole; type: functional; outline: as §1
[18] = system: Pichia kudriavzevii; experiment: Antifungal activity against Candida krusei 6258 assessed as FICI in presence of caspofungin; type: functional; outline: as §1
[19] = system: [Candida] auris; experiment: Antifungal activity against Candida auris assessed as FICI in presence of fluconazole; type: functional, Candidozyma auris; outline: as §1
[20] = system: Cryptococcus neoformans; experiment: Antifungal activity against Cryptococcus neoformans H99 assessed as FICI in presence of itraconazole; type: functional, var grubii H99; outline: as §1
[21] = system: Pichia kudriavzevii; experiment: Antifungal activity against Candida krusei 6258 assessed as FICI in presence of itraconazole; type: functional; outline: as §1
[22] = system: Candida albicans; experiment: Antifungal activity against Candida albicans assessed as FICI in presence of caspofungin; type: functional; outline: as §1
[23] = Selectivity index, ratio of LD50 for human A549 cells to MIC80 for Cryptococcus neoformans H99; type: toxicity; conditions: read-out: Selectivity Index
Outline: (§7)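 SI = LD₅₀/MIC₈₀. Cytotoxicity: A549 or HepG2 cells (DMEM, 10% FBS, passage 7, 10⁵ cells/well) adhered 14 h, then exposed to 0.03–128 μg/mL for 24 or 48 h at 37°C, 5% CO₂; MTT 4 h, formazan dissolved in DMSO, read at 570 nm. MIC₈₀ against C. neoformans from broth microdilution in HEPES-buffered YNB, pH 7.0.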

[24] = system: Aspergillus fumigatus; experiment: Antifungal activity against Aspergillus fumigatus measured after 24 to 72 hrs; type: functional; outline: as §5
[25] = system: Candida albicans; experiment: Antifungal activity against Candida albicans assessed as FICI in presence of itraconazole; type: functional; outline: as §1
[26] = system: Cryptococcus neoformans; experiment: Fungicidal activity against Cryptococcus neoformans H99 measured up to 96 hrs by time-kill assay; type: functional, organism-based; conditions: var grubii H99; outline: as §6
[27] = system: Candida parapsilosis; experiment: Antifungal activity against Candida parapsilosis assessed as FICI in presence of voriconazole; type: functional; outline: as §1
[28] = system: Aspergillus fumigatus; experiment: Antifungal activity against Aspergillus fumigatus assessed as FICI in presence of fluconazole; type: functional; outline: as §1
[29] = system: Pichia kudriavzevii; experiment: Antifungal activity against multi-drug resistant Candida krusei measured after 24 to 72 hrs; type: functional; outline: as §3
[30] = system: [Candida] auris; experiment: Antifungal activity against Candida auris measured after 24 to 72 hrs; type: functional; conditions: Candidozyma auris; outline: as §5
[31] = system: Candida albicans; experiment: Antifungal activity against Candida albicans assessed as FICI in presence of voriconazole; type: functional; outline: as §1
[32] = system: Cryptococcus neoformans; experiment: Antifungal activity against Cryptococcus neoformans H99 assessed as FICI in presence of amphotericin B; type: functional, var grubii H99; outline: as §1
[33] = system: Cryptococcus neoformans; experiment: Antifungal activity against Cryptococcus neoformans H99 measured after 24 to 72 hrs; type: functional; conditions: var grubii H99; outline: as §5
[34] = system: Aspergillus fumigatus; experiment: Antifungal activity against Aspergillus fumigatus assessed as FICI in presence of itraconazole; type: functional; outline: as §1
[35] = Selectivity index, ratio of LD50 for human HepG2 cells to MIC80 for Cryptococcus neoformans H99; type: toxicity; conditions: read-out: Selectivity Index; outline: as §7
[36] = system: Cryptococcus neoformans; experiment: Antifungal activity against Cryptococcus neoformans H99 assessed as FICI in presence of fluconazole; type: functional, var grubii H99; outline: as §1
[37] = system: Pichia kudriavzevii; experiment: Antifungal activity against fluconazole-resistant Candida krusei assessed as FICI in presence of voriconazole; type: functional; outline: as §4
[38] = system: Cryptococcus neoformans; experiment: Antifungal activity against Cryptococcus neoformans H99 assessed as FICI in presence of voriconazole; type: functional, var grubii H99; outline: as §1
[39] = system: [Candida] auris; experiment: Antifungal activity against Candida auris assessed as FICI in presence of itraconazole; type: functional, Candidozyma auris; outline: as §1
[40] = system: Pichia kudriavzevii; experiment: Antifungal activity against fluconazole-resistant Candida krusei assessed as FICI in presence of caspofungin; type: functional; outline: as §4

| Compound | fractional inhibitory concentration index (FICI) [1] | fractional inhibitory concentration index (FICI) [2] | CC50 [3] [µg/mL] | MIC80 [4] [µg/mL] | fractional inhibitory concentration index (FICI) [5] | fractional inhibitory concentration index (FICI) [6] | fractional inhibitory concentration index (FICI) [7] | MIC80 [8] [µg/mL] | MIC80 [9] [µg/mL] | MFC100 [10] [µg/mL] | fractional inhibitory concentration index (FICI) [11] | fractional inhibitory concentration index (FICI) [13] | CC50 [14] [µg/mL] | fractional inhibitory concentration index (FICI) [15] | fractional inhibitory concentration index (FICI) [16] | fractional inhibitory concentration index (FICI) [17] | fractional inhibitory concentration index (FICI) [18] | fractional inhibitory concentration index (FICI) [19] | fractional inhibitory concentration index (FICI) [20] | fractional inhibitory concentration index (FICI) [21] | further results |
| --- | --- | --- | --- | --- | --- | --- | --- | --- | --- | --- | --- | --- | --- | --- | --- | --- | --- | --- | --- | --- | --- |
| O=C(N/N=C/c1ccc(Br)cc1O)c1cc(Br)cc(Br)c1O | 0.501 | 0.188 | 32 (≈ 64.9 µM) | 0.25 (≈ 0.507 µM) | 0.023 | 1.015 | 2 | 2 (≈ 4.06 µM) | 2 (≈ 4.06 µM) | 0.12 (≈ 0.243 µM) | 0.129 | 2 | 32 (≈ 64.9 µM) | 2 | 0.252 | 0.508 | 2.002 | 0.531 | 0.247 | 0.183 | MFC100 [12]: 0.12 µg/mL (≈ 0.243 µM); fractional inhibitory concentration index (FICI) [22]: 0.508; selectivity ratio [23]: 533; MIC80 [24]: 4 µg/mL (≈ 8.11 µM); fractional inhibitory concentration index (FICI) [25]: 0.188; Activity [26]: Dose-dependent effect; fractional inhibitory concentration index (FICI) [27]: 0.135; fractional inhibitory concentration index (FICI) [28]: 2; MIC80 [29]: 0.25 µg/mL (≈ 0.507 µM); MIC80 [30]: 0.5 µg/mL (≈ 1.01 µM); fractional inhibitory concentration index (FICI) [31]: 0.375; fractional inhibitory concentration index (FICI) [32]: 0.261; MIC80 [33]: 0.06 µg/mL (≈ 0.122 µM); fractional inhibitory concentration index (FICI) [34]: 1.016; selectivity ratio [35]: 533; fractional inhibitory concentration index (FICI) [36]: 0.24; fractional inhibitory concentration index (FICI) [37]: 0.018; fractional inhibitory concentration index (FICI) [38]: 0.24; fractional inhibitory concentration index (FICI) [39]: 0.18 |
| O=C(N/N=C/c1cc(Br)cc(Br)c1O)c1ccc(Br)c(Br)c1 | 1 | 1.031 | 64 (≈ 115 µM) | > 16 | 0.528 | 2.015 | 1.001 | > 16 | 16 (≈ 28.8 µM) | 0.12 (≈ 0.216 µM) | 0.254 | 0.501 | 64 (≈ 115 µM) | 0.563 | 1.001 | 2.007 | 0.125 | 1.001 | 0.247 | 0.153 | fractional inhibitory concentration index (FICI) [40]: 0.121; fractional inhibitory concentration index (FICI) [22]: 0.5; selectivity ratio [23]: 1070; MIC80 [24]: > 16 µg/mL; fractional inhibitory concentration index (FICI) [25]: 0.37; Activity [26]: Dose-dependent effect; fractional inhibitory concentration index (FICI) [27]: 1.03; fractional inhibitory concentration index (FICI) [28]: 2; MIC80 [29]: 4 µg/mL (≈ 7.2 µM); MIC80 [30]: 16 µg/mL (≈ 28.8 µM); fractional inhibitory concentration index (FICI) [31]: 0.271; fractional inhibitory concentration index (FICI) [32]: 0.247; MIC80 [33]: 0.06 µg/mL (≈ 0.108 µM); fractional inhibitory concentration index (FICI) [34]: 0.281; selectivity ratio [35]: 1070; fractional inhibitory concentration index (FICI) [36]: 0.237; fractional inhibitory concentration index (FICI) [37]: 0.31; fractional inhibitory concentration index (FICI) [38]: 0.247; fractional inhibitory concentration index (FICI) [39]: 1.12 |
